Here are results for 3 molecules from ChEMBL document CHEMBL4196022, “Alkynyl-containing phenylthiazoles: Systemically active antibacterial agents effective against methicillin-resistant Staphylococcus aureus (MRSA)” (Eur J Med Chem, 2018).

Converted amounts (≈) assume the structure as drawn. The source made the active and inactive calls. The calls are words filed in the database; no cut-off is given here.

For data set [1] the following is noted: human, microsomes, 1 h, 0.1 µM.
Data set [2] relates to Staphylococcus aureus. In words: Bactericidal activity against methicillin-resistant Staphylococcus aureus USA300 up to 18 hrs by broth microdilution assay. Type of data set: functional. Conditions: USA300, 18 h, read-out: MBC99.9. A general note: In broth dilution the organism is exposed to a series of concentrations in liquid medium.
Data set [3] has as its system Staphylococcus aureus. In words: Antibacterial activity against methicillin-resistant Staphylococcus aureus USA300 after 20 hrs by broth microdilution assay. Type of data set: functional. Conditions: USA300, 20 h. The method, boiled down:
(§1)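 Broth microdilution per CLSI in cation-adjusted Mueller Hinton broth. Compounds serially diluted, in triplicate. Incubation at 37 °C for at least 20 hours. MIC taken as the lowest concentration with no visible bacterial growth.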

Data set [4] deals with Staphylococcus aureus. In words: Antibacterial activity against methicillin-resistant Staphylococcus aureus NRS107 after 20 hrs by broth microdilution assay. Type of data set: functional. Conditions: NRS107, 20 h. The method in brief: as §1
The test system of data set [5] is Staphylococcus aureus. The data set can be described thus: Inhibition of UPPS/UPPP in vancomycin-resistant Staphylococcus aureus VRS10 assessed as potentiation of vancomycin-induced antibacterial activity by measuring fold reduction in vancomycin MIC at 0.5 times MIC preincubated for 30 mins followed by vancomycin addition measured after 20 to 22 hrs by broth microdilution assay relative to control. The method in brief: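 VRS10 suspension pre-exposed to compound at ½ × MIC for 30 min at room temperature. […] Incubation at 37 °C for 20–22 h before the MIC was read; untreated bacteria served as control.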

Data set [6] relates to Staphylococcus aureus. The data set can be described thus: Ratio of MBC to MIC for vancomycin-resistant Staphylococcus aureus VRS12. It counts as functional. The method in brief:
(§2)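 MBC/MIC ratio. […] MBC by plating no-growth wells onto tryptic soy agar at 37 °C for at least 18 h; taken as the concentration giving 99.9% growth inhibition.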

The subject of data set [7] is Staphylococcus aureus. The data set can be described thus: Bactericidal activity against methicillin-resistant Staphylococcus aureus NRS107 up to 18 hrs by broth microdilution assay. Type of data set: functional. Conditions: NRS107, 18 h, read-out: MBC99.9.
Data set [8] relates to Staphylococcus aureus. The data set can be described thus: Bactericidal activity against methicillin-resistant Staphylococcus aureus NRS119 up to 18 hrs by broth microdilution assay. It counts as functional. As to conditions: NRS119, 18 h, read-out: MBC99.9.
For data set [9], the system named is Staphylococcus aureus. In words: Antibacterial activity against vancomycin-resistant Staphylococcus aureus VRS11a after 20 hrs by broth microdilution assay. Type of data set: functional. The method, boiled down:
as §1

For data set [10], the system named is Staphylococcus aureus. The data set can be described thus: Antibacterial activity against methicillin-resistant Staphylococcus aureus NRS123 (USA400) infected in mouse J774 cells at 8 ug/ml after 24 hrs. Type of data set: functional, organism-based. The method in brief: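 J774 macrophages grown in DMEM with 10% FBS at 37 °C, 5% CO2. Infected with USA400 at MOI ~100:1 for 1 h, then washed with gentamicin 50 μg/mL. Treated in triplicate wells for 24 h, washed with gentamicin again and lysed with 0.1% Triton X-100. Lysate plated on tryptic soy agar for 18–22 h; CFU/mL counted.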

Data set [11] concerns Staphylococcus aureus. In words: Ratio of MBC to MIC for vancomycin-resistant Staphylococcus aureus VRS11a. As to conditions: read-out: Ratio. It counts as functional. The method in brief: as §2
The subject of another data set is HRT-18 cell line. In words: Cytotoxicity against human HRT18 cells assessed as reduction in cell viability up to 32 ug/ml after 2 hrs by MTS assay. As to conditions: hrt-18, 2 h. Type of data set: cell-based.
Data set [12] deals with Staphylococcus aureus. In words: Ratio of MBC to MIC for methicillin-resistant Staphylococcus aureus NRS123 (USA400). Type of data set: functional. The method in brief:
as §2

In data set [13] the test system is Staphylococcus aureus. In words: Bactericidal activity against methicillin resistant Staphylococcus aureus NRS123 (USA400) up to 18 hrs by broth microdilution assay. Type of data set: functional. Conditions: read-out: MBC99.9.
For data set [14], the system named is Staphylococcus aureus. In words: Bactericidal activity against methicillin resistant vancomycin-resistant Staphylococcus aureus VRS12 up to 18 hrs by broth microdilution assay. It counts as functional. Conditions: VRS12, 18 h, read-out: MBC99.9. The method, boiled down:
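MBC set up from the MIC plates. Aliquots from wells with no growth spotted onto tryptic soy agar and incubated at 37 °C for at least 18 hours. MBC taken as the lowest concentration giving 99.9% inhibition of bacterial growth.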

Data set [15] concerns Staphylococcus aureus. The data set can be described thus: Potency index, ratio of vancomycin MIC to compound MIC for antibacterial activity against vancomycin-resistant Staphylococcus aureus VRS10. Type of data set: functional.
The subject of data set [16] is Staphylococcus aureus. In words: Ratio of MBC to MIC for methicillin-resistant Staphylococcus aureus USA300. Type of data set: functional. The method, boiled down:
as §2

In data set [17] the test system is Staphylococcus aureus. In words: Bactericidal activity against methicillin-resistant Staphylococcus aureus NRS123 (USA400) assessed as reduction in bacterial load at 4 times MIC after 8 hrs by time kill assay relative to control. Type of data set: functional.
A further data set deals with J774. The data set can be described thus: Cytotoxicity against mouse J774 cells assessed as reduction in cell viability up to 8 ug/ml after 24 hrs by MTS assay. Conditions: j774, 24 h. Type of data set: cell-based. The method in brief: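 J774 murine macrophages were grown in DMEM with 10% FBS at 37 °C, 5% CO2. Compounds were tested at 8, 16 and 32 μg/mL in triplicate for 24 h, with a DMSO-matched control. MTS was added for 4 h and absorbance read at 490 nm. Viability is given as % of DMSO control (mean ± SD); Student t-test with Holm-Sidak test.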
In general terms: Tetrazolium assays rely on reduction of a dye to a coloured formazan, in cell work by metabolically active cells.

For data set [18], the system named is Staphylococcus aureus. The data set can be described thus: Potency index, ratio of vancomycin MIC to compound MIC for antibacterial activity against vancomycin-resistant Staphylococcus aureus VRS11a. Type of data set: functional.
Data set [19] has as its system Staphylococcus aureus. The data set can be described thus: Ratio of MBC to MIC for vancomycin-resistant Staphylococcus aureus VRS10. Type of data set: functional. The method in brief: as §2
Data set [20] deals with Staphylococcus aureus. The data set can be described thus: Antibacterial activity against vancomycin-resistant Staphylococcus aureus VRS12 after 20 hrs by broth microdilution assay. Conditions: VRS12, 20 h. It counts as functional. The method in brief:
as §1

The test system of data set [21] is Staphylococcus aureus. In words: Ratio of MBC to MIC for methicillin-resistant Staphylococcus aureus NRS119. It counts as functional. The method in brief:
as §2

The nature of data set [22]: Selectivity index, ratio of toxic concentration for human HRT18 cells to MIC for methicillin-resistant Staphylococcus aureus. As to conditions: read-out: Selectivity Index. Type of data set: toxicity.
Data set [23] has as its system Staphylococcus aureus. In words: Antibacterial activity against methicillin-resistant Staphylococcus aureus NRS119 after 20 hrs by broth microdilution assay. Type of data set: functional. Conditions: NRS119, 20 h. The method in brief: as §1
Data set [24] deals with Staphylococcus aureus. In words: Bactericidal activity against methicillin resistant vancomycin-resistant Staphylococcus aureus VRS11a up to 18 hrs by broth microdilution assay. As to conditions: read-out: MBC99.9. It counts as functional.
For data set [25], the system named is Staphylococcus aureus. The data set can be described thus: Potency index, ratio of vancomycin MIC to compound MIC for antibacterial activity against vancomycin-resistant Staphylococcus aureus VRS12. It counts as functional.
Data set [26] concerns Staphylococcus aureus. In words: Antibacterial activity against vancomycin-resistant Staphylococcus aureus VRS10 after 20 hrs by broth microdilution assay. Type of data set: functional. As to conditions: VRS10, 20 h. The method in brief:
as §1

Data set [27] concerns Staphylococcus aureus. The data set can be described thus: Bactericidal activity against methicillin resistant vancomycin-resistant Staphylococcus aureus VRS10 up to 18 hrs by broth microdilution assay. It counts as functional. As to conditions: VRS10, 18 h, read-out: MBC99.9.
In data set [28] the test system is Staphylococcus aureus. In words: Ratio of MBC to MIC for methicillin-resistant Staphylococcus aureus NRS107. Type of data set: functional. The method, boiled down: as §2
For data set [29], the system named is Staphylococcus aureus. The data set can be described thus: Antibacterial activity against methicillin-resistant Staphylococcus aureus NRS123 (USA400) after 20 hrs by broth microdilution assay. Type of data set: functional. The method, boiled down: as §1
The nature of data set [30]: Efflux ratio of apparent permeability in human Caco2 cells at 10 uM after 60 mins by LC-MS/MS analysis. It counts as ADME, cell-based. As to conditions: caco-2, 1 h. The method, boiled down:
(§3)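 Caco-2 monolayers were seeded at 1 × 10^5 cells/cm2 and differentiated for three weeks. Test article was at 10 μM (1% DMSO) in HBSS-MES pH 6.5 or HBSS-HEPES pH 7.4 and added to the donor side. Incubation ran 60 min (A→B) or 40 min (B→A), and receiver buffer was analysed by LC/MS/MS. Lucifer yellow and fluorescein checked monolayer integrity. Efflux ratio = Papp(B→A)/Papp(A→B).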
For orientation: Caco-2 cells form a polarised layer with tight junctions and transporters.

A short description of data set [31]: Apparent permeability from apical to basolateral side in human Caco2 cells at 10 uM after 60 mins by LC-MS/MS analysis. Type of data set: ADME, cell-based. As to conditions: caco-2, 1 h. The method in brief: as §3
Data set [32] can be described thus: Apparent permeability from basolateral to apical side in human Caco2 cells at 10 uM after 60 mins by LC-MS/MS analysis. It counts as ADME, cell-based. As to conditions: caco-2, 1 h.

For the molecule `C/C(=N\NC1=NCCN1)c1sc(-c2ccc(C#CC3CC3)cc2)nc1C`, the CLH in data set [1] is < 115.5 µL/min/mg. The MBC in the data set with Staphylococcus aureus [2] is 16 µg/mL (≈ 44 µM). Moreover, the MIC – broadly, the least concentration at which growth counts as inhibited – against Staphylococcus aureus [3] turned out to be 8 µg/mL (≈ 22 µM).
Take `C/C(=N\NC(=N)N)c1sc(-c2ccc(C#CC3CCCC3)cc2)nc1C`: the MIC against Staphylococcus aureus [4] came to 2 µg/mL (≈ 5.47 µM); in the data set with Staphylococcus aureus [9], 1 µg/mL (≈ 2.74 µM); with Staphylococcus aureus [20], 2 µg/mL (≈ 5.47 µM); in the data set with Staphylococcus aureus [23], 1 µg/mL (≈ 2.74 µM); in the data set with Staphylococcus aureus [26], 2 µg/mL (≈ 5.47 µM); in the data set with Staphylococcus aureus [3], 2 µg/mL (≈ 5.47 µM). The molecule also returned an MIC with Staphylococcus aureus [29] of 2 µg/mL (≈ 5.47 µM). Moreover, the fold change (FC) in the data set with Staphylococcus aureus [5] is 512. Besides, the Ratio entry in the data set with Staphylococcus aureus [6] is “<=3”; in the data set on Staphylococcus aureus [11], 4; with Staphylococcus aureus [12], “<=3”; in the data set with Staphylococcus aureus [15] it was >100; with Staphylococcus aureus [16] it was “<=3”; in the data set with Staphylococcus aureus [18] it was >100. Further, the Ratio result is “<=3” with Staphylococcus aureus [19], “<=3” with Staphylococcus aureus [21], 8 in the data set with Staphylococcus aureus [25] and “<=3” in the data set with Staphylococcus aureus [28]. For the same molecule, the MBC in the data set with Staphylococcus aureus [7] amounted to 2 µg/mL (≈ 5.47 µM); in the data set with Staphylococcus aureus [8], 2 µg/mL (≈ 5.47 µM); in the data set with Staphylococcus aureus [13] it was 2 µg/mL (≈ 5.47 µM); in the data set on Staphylococcus aureus [14] it was 2 µg/mL (≈ 5.47 µM); with Staphylococcus aureus [2], 4 µg/mL (≈ 10.9 µM); with Staphylococcus aureus [24] it was 4 µg/mL (≈ 10.9 µM). Further, in the data set on Staphylococcus aureus [27], the MBC amounted to 2 µg/mL (≈ 5.47 µM). Also, the result in the data set with Staphylococcus aureus [10] was inactive. The Activity result in the data set on HRT-18 cell line is reported as “Non-Toxic”; in the data set on Staphylococcus aureus [17], 3 deltalog10CFU/ml; with J774, “Non-Toxic”. In addition, in data set [22], the selectivity ratio fell in the range of 7 to 31.
As for `CNC(=C[N+](=O)[O-])NCCSCc1ccc(CN(C)C)o1` [RANITIDINE], the Ratio in data set [30] was 6.3. The Papp (in general, a coefficient for how fast a substance crosses the barrier) in data set [31] turned out to be 0.27 ×10⁻⁶ cm/s; in data set [32], 1.71 ×10⁻⁶ cm/s.
